In ChEMBL document CHEMBL5620421, “2,6-Disubstituted 7-(naphthalen-2-ylmethyl)-7H-purines as a new class of potent antitubercular agents inhibiting DprE1” (Eur J Med Chem, 2023):

Columns and labels:
Type in all cases: functional
Details in all cases: time 14-21 day
[1] = system: Mycobacterium tuberculosis; assay: (§1) Antimycobacterial activity against isoniazid/ethambutol/rifampin/streptomycin/amikacin/gentamicin/clofazimine/ofloxacin resistant MDR/XDR clinical isolate Mycobacterium tuberculosis PRAHA 131 assessed as inhibition of mycobacterial growth measured after 14 to 21 days of incubation by Sulas semisynthetic medium based assay
Outline: (§2)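 Clinical MDR/XDR M. tuberculosis isolates were tested by the Sula's semisynthetic medium micromethod. Compounds in DMSO at 1000 to 0.5 μmol/L, in twofold-type steps. Incubation at 37 °C, read at 14 and 21 days. MIC99 is the lowest concentration inhibiting >99% of growth. Drug resistance or susceptibility of each isolate is to amikacin, clofazimine, gentamicin, ofloxacin, streptomycin and the others listed.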

[2] = system: Mycobacterium tuberculosis; assay: as §1, with “4” for “131”; outline: as §2
[3] = system: Mycobacterium tuberculosis; assay: as §1, with “1” for “131”; outline: as §2
[4] = system: Mycobacterium tuberculosis; assay: as §1, with “9449/2007” for “PRAHA 131”; outline: as §2
[5] = system: Mycobacterium tuberculosis; assay: as §1, with “234/2005” for “PRAHA 131”; outline: as §2
[6] = system: Mycobacterium tuberculosis; assay: as §1, with “7357/1998” for “PRAHA 131”; outline: as §2
[7] = system: Mycobacterium tuberculosis; assay: as §1, with “8666/2010” for “PRAHA 131”; outline: as §2

Compound	MIC99 [1] [µM]	MIC99 [2] [µM]	MIC99 [3] [µM]	MIC99 [4] [µM]	MIC99 [5] [µM]	MIC99 [6] [µM]	MIC99 [7] [µM]
NCC[C@H](O)C(=O)N[C@@H]1C[C@H](N)[C@@H](O[C@H]2O[C@H](CN)[C@@H](O)[C@H](O)[C@H]2O)[C@H](O)[C@H]1O[C@H]1O[C@H](CO)[C@@H](O)[C@H](N)[C@H]1O [AMIKACIN]	> 32						
CC1COc2c(N3CCN(C)CC3)c(F)cc3c(=O)c(C(=O)O)cn1c23 (stereo not given) [OFLOXACIN]		> 16					
CO[C@H]1/C=C/O[C@@]2(C)Oc3c(C)c(O)c4c(O)c(c(/C=N/N5CCN(C)CC5)c(O)c4c3C2=O)NC(=O)/C(C)=C\C=C\[C@H](C)[C@H](O)[C@@H](C)[C@@H](O)[C@@H](C)[C@H](OC(C)=O)[C@@H]1C [RIFAMPIN]	> 8	> 8	> 8	> 8	> 8	> 8	> 8
CN[C@@H]1[C@H](O[C@H]2[C@H](O[C@H]3[C@H](O)[C@@H](O)[C@H](N=C(N)N)[C@@H](O)[C@@H]3N=C(N)N)O[C@@H](C)[C@]2(O)C=O)O[C@@H](CO)[C@H](O)[C@H]1O [STREPTOMYCIN]	> 32	> 32		> 32		> 32	> 32
GENTAMICIN	> 8						
